RGS4 act – potentiators or activators of RGS4; HEK293 M3R/inducible RGS4, carbachol calcium flux Fluo4; stronger effect = lower value; B-score at 10 µM; 310,000 compounds, 0.92% hits; AID 463111;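 active means B-score of the integrated calcium signal more than 4 SD below the library mean, with starting fluorescence not abnormally high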;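 further: negative B-score means reduced calcium response which marks RGS4 activation or potentiation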
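Material: Inducible-RGS4 HEK293 cells carrying M3 receptor; also added: carbachol at ECmax as muscarinic agonist stimulus; incubation: compound preincubation 20 min at room temperature before agonist; signal: Fluo4-AM (2 µM) calcium-flux fluorescence, kinetic read; measure: integrated calcium ratio converted to B score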
MrgX1 PAM – allosterically activates human MrgX1 receptor signaling. B-score at 10 µM. 310,000 compounds, 0.63% hits. MrgX1-HEK293, Fluo-4 calcium flux, FDSS; stronger effect = higher value;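 active means plate-corrected calcium response at least 3 library SD above typical, normal starting fluorescence, not activating the receptor alone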;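 further: compound read alongside a low EC10 to EC30 dose of BAM8-22 agonist; peak minus trough fluorescence over baseline measured at the second addition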
Target sequence (Q96LB2 whole entry, looked up): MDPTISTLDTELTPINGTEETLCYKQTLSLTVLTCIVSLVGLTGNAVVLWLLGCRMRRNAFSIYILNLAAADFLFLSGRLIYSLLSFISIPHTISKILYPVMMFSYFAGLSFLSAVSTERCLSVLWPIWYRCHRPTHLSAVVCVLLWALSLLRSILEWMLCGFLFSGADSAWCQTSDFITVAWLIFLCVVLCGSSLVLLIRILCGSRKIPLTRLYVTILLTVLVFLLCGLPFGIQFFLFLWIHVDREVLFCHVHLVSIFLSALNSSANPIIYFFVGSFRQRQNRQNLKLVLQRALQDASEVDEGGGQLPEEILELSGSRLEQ
MrgX1 antag – blocks BAM8-22 activation of human MrgX1 receptor | Q96LB2 | MRGX1-HEK293 calcium flux, Fluo-4, BAM8-22 antagonism; stronger effect = lower value | B-score at 10 µM | 310,000 compounds, 1.3% hits;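 active means calcium-response B-score plate-corrected more than 3 library SD below zero, starting fluorescence within 5 deviations, no agonist response on first addition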;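 further: peak minus trough fluorescence over baseline after final BAM8-22 challenge near maximal dose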
MrgX1 ag – activates human MrgX1 receptor signaling; Q96LB2; MrgX1-HEK293 cells, Fluo-4 calcium fluorescence, agonist mode; stronger effect = higher value; B-score at 10 µM; 310,000 compounds, 0.44% hits; AID 588627;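 active means calcium response B-score plate-corrected fluorescence ratio at least 3 library SD, with starting fluorescence B-score inside 5 SD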
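Test system: HEK293 cells stably expressing human MrgX1 receptor; amount: 15,000 cells per well; doses: compound delivered in addition one of three; times: overnight plating before 1 h dye loading; detection: Fluo-4 NW calcium-flux fluorescence, kinetic read; read-out basis: B-scored fluorescence response ratio; controls: positive and negative controls per plate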
RGS4 inh – human RGS4 inhibition | HEK293 M3R/RGS4 inducible, Fluo-4 calcium flux; stronger effect = higher value; triggered by carbachol at its EC20 | B-score at 10 µM | P49798 | 310,000 compounds, 0.45% hits;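 active means B-score, a plate-corrected calcium signal, over three deviations above library mean, with baseline fluorescence within five deviations of library mean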;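 further: RGS4 expression induced by doxycycline in cells with stable M3 receptor; B-score is computed from the integrated fluorescence ratio over baseline after carbachol; higher B-score means a larger calcium signal and so more RGS4 inhibition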
Large screens that a line does not name were inactive. Compounds with a hit are over-represented: about 3.5% of the library has one in this group of screens.

CN(C)[C@@H]1CCC[C@H]1OC(=O)C(c1ccccc1)c1ccccc1	none
O=C(CCCN1C(=O)/C(=C/c2cccs2)SC1=S)Nc1cccnc1	MrgX1 antag -5.56
O=C1N/C(=N\S(=O)(=O)Cc2ccccc2)S/C1=C/c1cccc([N+](=O)[O-])c1	none
CCN(CC)CCOC(=O)c1ccc(NC(=O)CCCN2C(=O)/C(=C\c3cccs3)SC2=S)cc1	RGS4 act -7.59
CCOC(=O)N1CCC(c2nc3ccccc3[nH]2)CC1	none
O=C(C[n+]1cc(-c2ccc(F)cc2)n2c1CCC2)N1c2ccccc2Sc2ccccc21	RGS4 act -9.7
COc1cc(NC(=O)c2cc3cccc(OC)c3o2)cc(C(=O)Nc2cccc(C(F)(F)F)c2)c1	RGS4 act -8.2, MrgX1 antag -5.2
O=C(Cc1cn(Cc2cccc(Cl)c2)c2ccccc12)N1CCCCCC1	RGS4 act -7.19
CC1CCN(c2cc(N)c(Cl)cc2[N+](=O)[O-])CC1	MrgX1 PAM 7.3
CCCOP(=O)(c1ccc(N(C)C)cc1)C(Nc1ccccc1)c1ccc(N(C)C)cc1 (configuration not stated)	none
CC[C@H](C)[C@@H]1NC(=O)c2cc([N+](=O)[O-])cc(I)c2SC[C@@H](C(N)=O)NC(=O)[C@H](CCCCN)NC1=O	MrgX1 antag -6.61 (no result: RGS4 act, RGS4 inh)
COc1ccc(C(=O)/C=C2/C(=O)Nc3ccccc32)cc1OC	RGS4 inh 12
COC(=O)C1=C(C)N(C)C(C)=C(C(=O)OC)C1c1ccc(F)c(Br)c1	RGS4 act -7.2
COc1ccc(Cc2nc3ccc(C(=O)NC(C)Cc4ncccc4C)cc3o2)cc1OC (configuration not stated)	RGS4 act -7
CCC(C(=O)OCC(=O)Nc1cccc(C(C)=O)c1)c1ccccc1 (configuration not stated)	none
O=C(Nc1ccc2nccnc2c1)Nc1ccccc1Cl	none
COc1ccc(NC(=O)/C=C/C(=O)O)c([N+](=O)[O-])c1	MrgX1 PAM 13.5
COc1ccc(-c2nnc(SCC(=O)c3ccc(C)o3)o2)cc1	none (no result: MrgX1 PAM, MrgX1 antag, MrgX1 ag)
Cc1cccc(NC(=O)c2cccnc2)c1	none
CC(=O)n1c(-c2ccccc2)c(CO)c2ccccc21	MrgX1 PAM 22
Cc1cc(N=Cc2c(O)ccc3ccccc23)no1	none
O=C(CC1Sc2ccccc2NC1=O)Nc1cccnc1 (configuration not stated)	none
Cc1ccc(C(=O)CSc2nnc(-c3ccco3)n2C)cc1	none
C=CCn1c(SCC(=O)N2CCOCC2)nnc1C(C)NC(=O)c1ccccc1 (configuration not stated)	MrgX1 antag -5.36
COc1ccc(-c2nn(-c3ccccc3)cc2C(=O)NC(=S)NNC(=O)c2ccncc2)cc1	MrgX1 antag -4.6
CN(C)C=Nc1nonc1-c1ccccc1	none
COCCN(C(=O)COC(=O)CCc1ccccc1OC)c1c(N)n(Cc2ccccc2)c(=O)[nH]c1=O	MrgX1 antag -6
O=C(CC(=O)c1ccccc1O)c1cccc(F)c1	none
COc1ccc(-c2nc(-c3ccccn3)nc(N3CCN(C)CC3)c2C#N)cc1	none
CNc1cc(C)c(C#N)c2nc3ccccc3n12	none
COc1ccccc1NS(=O)(=O)c1cccc(C(=O)NCC(c2ccccc2OC)N2CCCC2)c1 (configuration not stated)	MrgX1 antag -5.7
COc1ccc(N2CCN(S(=O)(=O)c3ccc4c(c3)NC(=O)C(C)S4)CC2)cc1 (configuration not stated)	none
Cc1ccc(C(=O)N/N=C\c2sccc2C)cn1	MrgX1 antag -7.8
COc1ccc2c(C)cc(SCC(=O)N3CCOCC3)nc2c1	none
CC(C)CN(C(=O)c1ccco1)c1nc2ccccc2s1	none
CCOC(=O)C1=NOC2C3CC(C12)C1C(=O)N(CCc2ccc(OC)c(OC)c2)C(=O)C31 (configuration not stated)	none
COc1ccc(OC)c(S(=O)(=O)NCC(c2cccs2)N2CCc3ccccc3C2)c1 (configuration not stated)	none
COCCNC(=S)N/N=C/c1ccc(OCc2ccc(C(=O)OC)cc2)c(OC)c1	MrgX1 antag -4.9

From PubChem
